Results from ChEMBL document CHEMBL1142636 (2000).

Key:
[1] = test system: HCT-116; assay: Growth inhibition of human HCT116 cells; type: functional
[2] = Growth inhibition of human RPMI8266 cells; type: functional
[3] = Growth inhibition of human […] cells; type: functional
[4] = test system: HOP-62; assay: Growth inhibition of human HOP62 cells; type: functional
[5] = test system: NCI-H322M; assay: Growth inhibition of human NCI-H322M cells; type: functional
[6] = test system: TK-10; assay: Growth inhibition of human TK10 cells; type: functional
Outline: (§1)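 Tested at the NCI in its human disease-oriented in vitro screen of 60 tumour cell lines, following the Monks et al. methods. Activity is expressed as GI50, given as log molar values.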

[7] = test system: HCT-15; assay: Growth inhibition of human HCT15 cells; type: functional
[8] = test system: KM-20L2; assay: Growth inhibition of human KM20L2 cells; type: functional
[9] = test system: SNB-75; assay: Growth inhibition of human SNB75 cells; type: functional; outline: as §1
[10] = test system: Malme-3M; assay: Growth inhibition of human MALME-3M cells; type: functional
[11] = Growth inhibition of human DMS144 cells; type: functional
[12] = test system: MOLT-4; assay: Growth inhibition of human MOLT4 cells; type: functional
[13] = Growth inhibition of human OVACR4 cells; type: functional
[14] = test system: NCI-H226; assay: Growth inhibition of human NCI-H226 cells; type: functional
[15] = test system: SF-268; assay: Growth inhibition of human SF268 cells; type: functional; outline: as §1
[16] = test system: UO-31; assay: Growth inhibition of human UO31 cells; type: functional; outline: as §1
[17] = test system: M19-MEL; assay: Growth inhibition of human M19-MEL cells; type: functional
[18] = test system: SF-539; assay: Growth inhibition of human SF539 cells; type: functional; outline: as §1
[19] = test system: HCC 2998; assay: Growth inhibition of human HCC2998 cells; type: functional
[20] = test system: SR; assay: Growth inhibition of human SR cells; type: functional; outline: as §1
[21] = test system: A549; assay: Growth inhibition of human A549 cells; type: functional
[22] = test system: XF498; assay: Growth inhibition of human XF498 cells; type: functional; outline: as §1
[23] = test system: M14; assay: Growth inhibition of human M14 cells; type: functional
[24] = Growth inhibition of human OVACR8 cells; type: functional
[25] = test system: UACC-62; assay: Growth inhibition of human UACC62 cells; type: functional; outline: as §1
[26] = test system: SK-OV-3; assay: Growth inhibition of human SK-OV-3 cells; type: functional; outline: as §1
[27] = Growth inhibition of human HL60(TB) cells; type: functional, HL-60(TB); conditions: HL-60
[28] = test system: NCI-H522; assay: Growth inhibition of human NCI-H522 cells; type: functional
[29] = test system: K562; assay: Growth inhibition of human K562 cells; type: functional
[30] = test system: LOX IMVI; assay: Growth inhibition of human LOX IMVI cells; type: functional
[31] = Growth inhibition of human OVACR5 cells; type: functional
[32] = test system: SK-MEL-28; assay: Growth inhibition of human SK-MEL-28 cells; type: functional; outline: as §1
[33] = test system: NCI-H460; assay: Growth inhibition of human NCI-H460 cells; type: functional
[34] = test system: HOP-92; assay: Growth inhibition of human HOP92 cells; type: functional
[35] = test system: COLO 205; assay: Growth inhibition of human COLO205 cells; type: functional
[36] = test system: CCRF-CEM; assay: Growth inhibition of human CCRF-CEM cells; type: functional
[37] = test system: SW-620; assay: Growth inhibition of human SW620 cells; type: functional; outline: as §1
[38] = test system: ACHN; assay: Growth inhibition of human ACHN cells; type: functional
[39] = test system: DMS-273; assay: Growth inhibition of human DMS273 cells; type: functional
[40] = test system: U-251; assay: Growth inhibition of human U251 cells; type: functional; outline: as §1
[41] = test system: KM12; assay: Growth inhibition of human KM12 cells; type: functional
[42] = test system: IGROV-1; assay: Growth inhibition of human IGROV1 cells; type: functional
[43] = test system: SK-MEL-2; assay: Growth inhibition of human SK-MEL-2 cells; type: functional; outline: as §1
[44] = Growth inhibition of human LXFL529 cells; type: functional; conditions: LXFL 529
[45] = test system: HT-29; assay: Growth inhibition of human HT29 cells; type: functional
[46] = test system: SK-MEL-5; assay: Growth inhibition of human SK-MEL-5 cells; type: functional; outline: as §1
[47] = test system: SNB-19; assay: Growth inhibition of human SNB19 cells; type: functional; outline: as §1
[48] = test system: DLD-1; assay: Growth inhibition of human DLD1 cells; type: functional
[49] = test system: RXF 393; assay: Growth inhibition of human […] cells; type: functional
[50] = test system: SN12C; assay: Growth inhibition of human SN12C cells; type: functional; outline: as §1
[51] = test system: 786-0; assay: Growth inhibition of human 786-0 cells; type: functional
[52] = test system: HOP-18; assay: Growth inhibition of human HOP18 cells; type: functional

Cc1cc2c(cc1O)[nH]c1cc3c(cc12)C=CC(C)(C)O3 gave a GI50 [1] of 12.9 µM, a GI50 [2] of 9.12 µM and a GI50 [3] of 7.24 µM. The GI50 [4] was 7.94 µM, the GI50 [5] was 13.2 µM and the GI50 [6] was 25.1 µM. It also gave a GI50 [7] of 8.71 µM, a GI50 [8] of 9.33 µM and a GI50 [9] of 11.2 µM. For the same compound, the GI50 [10] was 10 µM, the GI50 [11] was 10.7 µM and the GI50 [12] was 0.00324 µM. It also gave a GI50 [13] of 10.5 µM, a GI50 [14] of 19.1 µM and a GI50 [15] of 6.76 µM. The GI50 [16] was 11.5 µM, the GI50 [17] was 19.5 µM and the GI50 [18] was 4.07 µM. The GI50 [19] was 6.76 µM, the GI50 [20] was 6.46 µM and the GI50 [21] was 6.46 µM. The GI50 [22] was 25.1 µM, the GI50 [23] was 6.03 µM and the GI50 [24] was 4.57 µM. For the same compound, the GI50 [25] was 6.76 µM, the GI50 [26] was 25.1 µM and the GI50 [27] was 6.92 µM. For the same compound, the GI50 [28] was 8.32 µM, the GI50 [29] was 25.1 µM and the GI50 [30] was 3.98 µM. The GI50 [31] was 17.8 µM, the GI50 [32] was 14.5 µM and the GI50 [33] was 5.37 µM. For the same compound, the GI50 [34] was 9.77 µM, the GI50 [35] was 25.1 µM and the GI50 [36] was 20 µM. For the same compound, the GI50 [37] was 7.59 µM, the GI50 [38] was 9.33 µM and the GI50 [39] was 5.01 µM. It also gave a GI50 [40] of 6.03 µM, a GI50 [41] of 5.25 µM and a GI50 [42] of 22.9 µM. For the same compound, the GI50 [43] was 25.1 µM, the GI50 [44] was 9.33 µM and the GI50 [45] was 11.7 µM. It also gave a GI50 [46] of 17.4 µM, a GI50 [47] of 25.1 µM and a GI50 [48] of 12.9 µM. It also gave a GI50 [49] of 4.9 µM and a GI50 [50] of 6.31 µM.
For COc1cc(C)cc2c1[nH]c1ccccc12 [MURRAYAFOLINE A], the GI50 [1] was 11.5 µM, the GI50 [2] was 8.71 µM and the GI50 [3] was 8.91 µM. It also gave a GI50 [4] of 6.31 µM, a GI50 [5] of 12.9 µM and a GI50 [6] of 25.1 µM. It also gave a GI50 [7] of 7.41 µM, a GI50 [8] of 7.59 µM and a GI50 [9] of 25.1 µM. For the same compound, the GI50 [10] was 8.13 µM, the GI50 [11] was 9.55 µM and the GI50 [13] was 25.1 µM. The GI50 [14] was 8.51 µM, the GI50 [15] was 14.5 µM and the GI50 [16] was 15.1 µM. It also gave a GI50 [17] of 18.2 µM, a GI50 [18] of 6.03 µM and a GI50 [19] of 14.8 µM. It also gave a GI50 [20] of 10.2 µM, a GI50 [21] of 1.15 µM and a GI50 [22] of 22.4 µM. The GI50 [23] was 7.24 µM, the GI50 [24] was 7.41 µM and the GI50 [25] was 15.1 µM. It also gave a GI50 [26] of 20.9 µM, a GI50 [27] of 6.92 µM and a GI50 [28] of 4.27 µM. For the same compound, the GI50 [29] was 25.1 µM, the GI50 [30] was 12.6 µM and the GI50 [51] was 9.33 µM. The GI50 [31] was 24.5 µM, the GI50 [32] was 16.2 µM and the GI50 [33] was 7.76 µM. It also gave a GI50 [34] of 23.4 µM, a GI50 [35] of 12.3 µM and a GI50 [36] of 15.5 µM. It also gave a GI50 [37] of 8.32 µM, a GI50 [52] of 0.288 µM and a GI50 [38] of 23.4 µM. It also gave a GI50 [39] of 7.76 µM, a GI50 [40] of 10.5 µM and a GI50 [41] of 8.13 µM. The GI50 [42] was 14.8 µM, the GI50 [43] was 7.41 µM and the GI50 [44] was 18.2 µM. It also gave a GI50 [45] of 7.76 µM, a GI50 [46] of 9.12 µM and a GI50 [47] of 25.1 µM. It also gave a GI50 [48] of 10.5 µM, a GI50 [49] of 9.33 µM and a GI50 [50] of 14.1 µM.
